Laboratory results as given in ChEMBL document CHEMBL5678801, “A benzothiophene inhibitor of mitogen-activated protein kinase-activated protein kinase 2 inhibits tumor necrosis factor alpha production and has oral anti-inflammatory efficacy in acute and chronic models of inflammation” (J Pharmacol Exp Ther, 2010).

Legend:
[1] = target: MAP kinase-activated protein kinase 2 (Homo sapiens, UniProt P49137); assay: Binding affinity to recombinant N-terminal truncated MK2 (45 to 371 residues) (unknown origin) expressed in Escherichia coli assessed as inhibition constant measured after 15 mins by surface plasmon resonance spectroscopy analysis
[2] = target: T1, Phosphorylase b kinase gamma catalytic chain, liver/testis isoform (Homo sapiens, UniProt P15735); assay: Inhibition of PhKgamma2 (unknown origin)
T1 sequence (P15735 whole entry): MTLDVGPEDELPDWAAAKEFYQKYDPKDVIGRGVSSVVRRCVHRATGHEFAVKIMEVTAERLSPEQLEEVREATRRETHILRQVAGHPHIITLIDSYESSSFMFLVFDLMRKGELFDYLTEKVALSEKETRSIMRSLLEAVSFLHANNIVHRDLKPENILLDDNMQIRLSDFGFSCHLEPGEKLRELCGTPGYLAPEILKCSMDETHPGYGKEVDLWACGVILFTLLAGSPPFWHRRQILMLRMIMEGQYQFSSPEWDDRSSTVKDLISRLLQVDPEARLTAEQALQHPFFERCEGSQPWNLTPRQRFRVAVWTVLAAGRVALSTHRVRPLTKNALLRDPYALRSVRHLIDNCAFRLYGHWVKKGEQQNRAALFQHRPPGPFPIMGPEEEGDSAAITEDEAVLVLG
Summary of the method: (§1)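 Kinase panel: 200 kinases were first screened at 1 μM inhibitor for percent inhibition. Those above 50% inhibition were then titrated for IC50. MgATP was fixed at the Km(app) determined for each enzyme.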

[3] = target: T2, MAP kinase-activated protein kinase 5 (Homo sapiens, UniProt Q8IW41); assay: Inhibition of recombinant PRAK (unknown origin) expressed in Escherichia coli using KKKALSRQLSVAA as substrate incubated for 1 hr followed by substrate addition in presence of ATP
T2 sequence (Q8IW41 whole entry): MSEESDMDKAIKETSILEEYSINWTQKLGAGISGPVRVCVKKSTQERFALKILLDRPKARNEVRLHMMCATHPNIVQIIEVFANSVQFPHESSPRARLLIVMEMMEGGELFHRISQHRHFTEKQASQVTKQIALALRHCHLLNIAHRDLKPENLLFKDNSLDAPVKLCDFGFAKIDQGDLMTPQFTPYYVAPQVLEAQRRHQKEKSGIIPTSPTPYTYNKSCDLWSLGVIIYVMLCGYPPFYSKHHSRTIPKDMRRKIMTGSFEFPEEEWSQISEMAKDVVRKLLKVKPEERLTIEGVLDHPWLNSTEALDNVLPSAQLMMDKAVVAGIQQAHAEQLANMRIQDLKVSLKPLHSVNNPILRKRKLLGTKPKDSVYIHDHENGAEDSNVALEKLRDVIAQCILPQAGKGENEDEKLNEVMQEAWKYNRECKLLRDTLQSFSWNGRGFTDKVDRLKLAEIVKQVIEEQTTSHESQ
Summary of the method: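 Recombinant kinase first activated with activated p38α (1:50 molar ratio) and 250 μM ATP for 1 hr at 30°C. Activity measured by 33P-labelled product peptide, separated by ion exchange. MgATP fixed at the Km(app) determined for each enzyme. IC50 values from duplicate experiments.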

[4] = tested on: Rattus norvegicus; assay: Antiarthritic activity in chronic SCW-induced arthritis Lewis rat model assessed as inhibition of chronic paw swelling administered twice daily via oral gavage for 10 to 21 days; type: organism-based; details: time 10-21 day
Summary of the method: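 Female Lewis rats (125-140 g) received a single i.p. streptococcal cell wall injection. Animals showing the acute phase were pooled, 4-8 per group over three experiments. Dosing was oral gavage b.i.d., days 10-21, in methylcellulose-Tween-20 vehicle. Hind paw volume was read by displacement plethysmometer on day 21, as % inhibition of swelling. Plasma was sampled up to 11 h after the last dose, 3 rats per dose. ED values came from fitted curves.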

[5] = Plasma protein binding in rat; type: ADME, cell-free
Summary of the method: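 Binding to rat and human plasma was measured in vitro by ultracentrifugation.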

[6] = target: Cyclin-dependent kinase 1/cyclin B1 (Homo sapiens, UniProt P06493); assay: Inhibition of CDK1/cycB (unknown origin); type: protein-complex assay; summary of the method: as §1
[7] = target: Cyclin-dependent kinase 5/CDK5 activator 1 (Homo sapiens, UniProt Q00535); assay: Inhibition of CDK5/p35 (unknown origin); type: protein-complex assay; summary of the method: as §1
[8] = Antiinflammatory activity in human PBMC cells assessed as inhibition of LPS induced IL-1 beta production preincubated for 1 hr followed by LPS stimulation and measured after 16 hrs by MSD analysis; type: functional, cell-based
Summary of the method: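 Human PBMCs were pretreated with compound for 1 h (<1% DMSO final), then stimulated with LPS 100 ng/ml at 37°C. Cytokines in culture media were read by MSD 4-plex: TNFα at 4 h; IL-1β, IL-6 and IL-8 at 16 h. Data are means ±S.E.M. of two independent experiments in duplicate, three donors. IC50 by 4-parameter nonlinear regression.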

[9] = target: T3, Tyrosine-protein kinase receptor UFO (Homo sapiens, UniProt P30530); assay: Inhibition of Axl (unknown origin); summary of the method: as §1
T3 sequence (P30530 whole entry): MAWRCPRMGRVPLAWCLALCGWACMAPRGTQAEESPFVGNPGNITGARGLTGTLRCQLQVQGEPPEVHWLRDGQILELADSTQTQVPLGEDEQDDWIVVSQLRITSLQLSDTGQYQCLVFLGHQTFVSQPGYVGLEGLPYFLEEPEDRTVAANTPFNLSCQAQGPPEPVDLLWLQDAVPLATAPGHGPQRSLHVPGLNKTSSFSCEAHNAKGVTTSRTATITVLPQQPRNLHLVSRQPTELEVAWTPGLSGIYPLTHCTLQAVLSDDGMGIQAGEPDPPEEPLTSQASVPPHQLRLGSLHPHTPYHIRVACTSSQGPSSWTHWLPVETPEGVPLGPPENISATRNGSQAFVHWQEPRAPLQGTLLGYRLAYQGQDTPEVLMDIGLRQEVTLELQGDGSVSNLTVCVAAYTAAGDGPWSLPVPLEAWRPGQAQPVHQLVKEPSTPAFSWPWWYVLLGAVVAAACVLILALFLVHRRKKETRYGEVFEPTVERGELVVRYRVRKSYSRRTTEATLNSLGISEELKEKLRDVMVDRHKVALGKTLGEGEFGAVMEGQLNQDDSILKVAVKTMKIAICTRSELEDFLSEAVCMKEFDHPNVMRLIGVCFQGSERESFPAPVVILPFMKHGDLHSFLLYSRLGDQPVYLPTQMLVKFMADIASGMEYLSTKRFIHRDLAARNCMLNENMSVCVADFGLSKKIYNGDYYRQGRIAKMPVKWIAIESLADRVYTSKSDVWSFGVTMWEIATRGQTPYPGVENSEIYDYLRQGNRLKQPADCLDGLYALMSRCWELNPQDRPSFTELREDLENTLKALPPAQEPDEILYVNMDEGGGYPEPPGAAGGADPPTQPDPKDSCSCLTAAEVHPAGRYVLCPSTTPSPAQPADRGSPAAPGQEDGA

[10] = Inhibition of MK2 activity in LPS induced human Whole blood cell preincubated with compound for 1 hr followed by LPS induction and measured after 30 mins by Dissociation enhanced lanthanide fluoro-immuno assay; type: functional, cell-based
Summary of the method: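 Whole blood was stimulated with LPS 100 ng/ml for 30 min. Phospho-Ser82 HSP27 and total HSP27 in lysates were read by DELFIA immunoassay.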

Chain of Cyclin-dependent kinase 1/cyclin B1 (P06493 whole entry): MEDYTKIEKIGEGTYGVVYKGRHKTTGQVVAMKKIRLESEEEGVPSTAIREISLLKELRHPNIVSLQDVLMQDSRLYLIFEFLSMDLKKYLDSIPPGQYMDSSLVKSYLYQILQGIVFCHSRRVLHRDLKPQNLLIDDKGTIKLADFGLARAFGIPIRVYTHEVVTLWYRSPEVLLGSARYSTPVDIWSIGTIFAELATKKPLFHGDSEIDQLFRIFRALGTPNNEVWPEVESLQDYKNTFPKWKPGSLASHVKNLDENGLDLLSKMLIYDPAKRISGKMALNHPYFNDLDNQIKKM
Chain of Cyclin-dependent kinase 1/cyclin B1 (P14635 whole entry, further chain): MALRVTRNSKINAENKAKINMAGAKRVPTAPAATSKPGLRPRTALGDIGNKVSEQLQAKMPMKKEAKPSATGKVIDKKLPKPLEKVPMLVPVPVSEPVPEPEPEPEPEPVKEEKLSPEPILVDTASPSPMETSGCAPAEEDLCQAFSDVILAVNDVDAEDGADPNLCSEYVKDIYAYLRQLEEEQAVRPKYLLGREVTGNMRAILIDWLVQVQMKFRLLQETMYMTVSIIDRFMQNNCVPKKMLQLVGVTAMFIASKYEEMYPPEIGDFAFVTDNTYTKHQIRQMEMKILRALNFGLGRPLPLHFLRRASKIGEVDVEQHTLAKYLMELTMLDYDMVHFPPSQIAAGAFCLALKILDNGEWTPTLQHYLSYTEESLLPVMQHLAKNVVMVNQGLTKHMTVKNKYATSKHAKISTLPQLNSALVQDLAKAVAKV
Chain of MAP kinase-activated protein kinase 2 (P49137 whole entry, the tested form may be a part, canonical isoform): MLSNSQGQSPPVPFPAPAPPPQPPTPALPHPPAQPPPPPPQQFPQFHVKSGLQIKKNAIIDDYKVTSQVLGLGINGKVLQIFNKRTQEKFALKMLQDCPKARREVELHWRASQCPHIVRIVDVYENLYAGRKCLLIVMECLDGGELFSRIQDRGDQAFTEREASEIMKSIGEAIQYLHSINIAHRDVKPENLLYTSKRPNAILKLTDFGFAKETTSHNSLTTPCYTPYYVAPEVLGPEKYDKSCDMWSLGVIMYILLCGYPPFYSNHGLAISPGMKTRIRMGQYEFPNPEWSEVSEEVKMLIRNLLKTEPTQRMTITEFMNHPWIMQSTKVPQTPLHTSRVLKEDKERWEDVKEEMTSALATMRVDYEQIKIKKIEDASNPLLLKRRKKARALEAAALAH
Chain of Cyclin-dependent kinase 5/CDK5 activator 1 (Q00535 whole entry): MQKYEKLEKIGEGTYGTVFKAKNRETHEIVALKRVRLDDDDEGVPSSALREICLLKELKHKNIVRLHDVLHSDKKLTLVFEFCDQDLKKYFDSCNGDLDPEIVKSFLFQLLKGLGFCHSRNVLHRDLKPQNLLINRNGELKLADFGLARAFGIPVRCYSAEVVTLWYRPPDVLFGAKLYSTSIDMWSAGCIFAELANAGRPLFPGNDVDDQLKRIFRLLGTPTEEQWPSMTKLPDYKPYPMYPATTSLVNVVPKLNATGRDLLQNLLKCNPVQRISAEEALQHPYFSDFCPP
Chain of Cyclin-dependent kinase 5/CDK5 activator 1 (Q15078 whole entry, further chain): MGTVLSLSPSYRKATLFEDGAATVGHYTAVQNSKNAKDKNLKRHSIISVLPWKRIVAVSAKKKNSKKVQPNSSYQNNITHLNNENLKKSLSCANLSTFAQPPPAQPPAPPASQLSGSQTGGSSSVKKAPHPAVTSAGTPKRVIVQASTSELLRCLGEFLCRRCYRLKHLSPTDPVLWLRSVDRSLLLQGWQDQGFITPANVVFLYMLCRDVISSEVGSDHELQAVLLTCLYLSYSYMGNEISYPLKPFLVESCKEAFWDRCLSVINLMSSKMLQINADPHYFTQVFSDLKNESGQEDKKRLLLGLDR

Compound `Cc1ccc(-c2ccc3c(ccc4sc5c(c43)NC[C@@H](C)NC5=O)n2)cn1` has a Ki [1] of 3 nM, an IC50 [2] of 528 nM and an IC50 [3] of 5 nM. It also gave an ED50 ([4]; Rattus norvegicus, Lewis) of 20 mg/kg, an ED80 ([4]; rat, in vivo, po) of 50 mg/kg and a PPB [5] of 92.1%. It also gave an IC50 [6] of 354 nM, an IC50 [7] of 902 nM and an IC50 [8] of 2710 nM. The IC50 [9] was 428 nM and the IC50 [10] was 1600 nM.
